Holding throughout (type): functional
The test system of assay [1] is Mus musculus. The assay can be described thus: Anticonvulsant activity was measured by subcutaneous pentylenetetrazole test on mice at 30 min at the dose of 300 mg/kg; number of animals protected/number of animals tested, 1/1.
Assay [2] deals with Mus musculus. The assay can be described thus: Anticonvulsant activity was measured by rotarod toxicity teston mice at 0.50 hr at the dose of 50 mg/kg; number of animals protected/number of animals tested 0/4. For orientation: Falling from the rotarod earlier than controls is read as motor impairment.
The subject of assay [3] is Mus musculus. The assay can be described thus: Anticonvulsant activity was measured by maximal electroshock test on mice at 0.50 hr at the dose of 50 mg/kg; number of animals protected/number of animals tested 0/4.
For assay [4], the system named is Mus musculus. The assay can be described thus: Anticonvulsant activity was measured by subcutaneous pentylenetetrazole test on mice at 0.50 hr at the dose of 50 mg/kg; number of animals protected/number of animals tested 0/4.
Assay [5] has as its system Mus musculus. The experiment in a line: Anticonvulsant activity was measured by rotarod toxicity test on mice at 2 hr at the dose of 50 mg/kg;number of animals protected/number of animals tested 0/4.
The test system of assay [6] is Mus musculus. The assay can be described thus: Anticonvulsant activity was measured by rotarod toxicity test on mice at 1 hr at the dose of 50 mg/kg; number of animals protected/number of animals tested 0/4.
In assay [7] the test system is Mus musculus. The assay can be described thus: Anticonvulsant activity was measured by maximal electroshock test on mice at 4 hr at the dose of 100 mg/kg; number of animals protected/number of animals tested, 0/3. A general note: In the maximal electroshock model the usual endpoint is tonic extension of the hind limbs.
The subject of assay [8] is Mus musculus. The experiment in a line: Anticonvulsant activity was measured by rotarod toxicity test on mice at 30 min at the dose of 300 mg/kg; number of animals protected/number of animals tested, 4/4.
Assay [9] concerns Mus musculus. The assay can be described thus: Anticonvulsant activity was measured by maximal electroshock test on mice at 30 min at the dose of 300 mg/kg; number of animals protected/number of animals tested, 1/1.
In assay [10] the test system is Mus musculus. The assay can be described thus: Anticonvulsant activity was measured by rotarod toxicity test on mice at 30 min at the dose of 100 mg/kg; number of animals protected/number of animals tested, 0/8.
The subject of assay [11] is Mus musculus. The assay can be described thus: Anticonvulsant activity was measured by rotarod toxicity test on mice at 4 hr at the dose of 300 mg/kg; number of animals protected/number of animals tested, 2/2.
Assay [12] concerns Mus musculus. The assay can be described thus: Anticonvulsant activity was measured by maximal electroshock test on mice at 1 hr at the dose of 50 mg/kg; number of animals protected/number of animals tested 1/4.
Assay [13] has as its system Mus musculus. The assay can be described thus: Anticonvulsant activity was measured by subcutaneous pentylenetetrazole test on mice at 30 min at the dose of 100 mg/kg; number of animals protected/number of animals tested, 0/1.
For assay [14], the system named is Mus musculus. The assay can be described thus: Anticonvulsant activity was measured by rotarod toxicity test on mice at 4 hr at the dose of 100 mg/kg; number of animals protected/number of animals tested 0/4.
Assay [15] deals with Mus musculus. The experiment in a line: Anticonvulsant activity was measured by maximal electroshock test on mice at 4 hr at the dose of 300 mg/kg; number of animals protected/number of animals tested, 0/1.
Assay [16] deals with Mus musculus. The assay can be described thus: Anticonvulsant activity was measured by maximal electroshock test on mice at 4 hr at the dose of 50 mg/kg; number of animals protected/number of animals tested 0/4.
Assay [17] has as its system Mus musculus. The assay can be described thus: Anticonvulsant activity was measured by subcutaneous pentylenetetrazole test on mice at 4 h at the dose of 300 mg/kg; number of animals protected/number of animals tested, 0/1.
The subject of assay [18] is Mus musculus. The experiment in a line: Anticonvulsant activity was measured by maximal electroshock test on mice at 0.25 hr at the dose of 50 mg/kg; number of animals protected/number of animals tested 0/4.
The subject of assay [19] is Mus musculus. The experiment in a line: Anticonvulsant activity was measured by rotarod toxicity teston mice at 0.25 hr at the dose of 50 mg/kg; number of animals protected/number of animals tested 0/4.
Assay [20] deals with Mus musculus. The assay can be described thus: Anticonvulsant activity was measured by subcutaneous pentylenetetrazole test on mice at 4 hr at the dose of 100 mg/kg; number of animals protected/number of animals tested, 0/3.
The subject of assay [21] is Mus musculus. The experiment in a line: Anticonvulsant activity was measured by maximal electroshock test on mice at 30 min at the dose of 100 mg/kg; number of animals protected/number of animals tested, 2/3.
In assay [22] the test system is Mus musculus. The experiment in a line: Anticonvulsant activity was measured by rotarod toxicity test on mice at 4 hr at the dose of 50 mg/kg; number of animals protected/number of animals tested 0/4.
Assay [23] has as its system Mus musculus. The assay can be described thus: Anticonvulsant activity was measured by maximal electroshock test on mice at 2 hr at the dose of 50 mg/kg; number of animals protected/number of animals tested 0/4.
Assay [24] deals with Mus musculus. The experiment in a line: Time of peak effect of toxicity of compound was measured by both MES and sc Met test in mice. The method, boiled down:
(§1)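 Phase II quantification in mice after ip dosing. ED50 (scMet or MES) measured at the time of peak effect. TD50 (rotorod neurologic deficit) measured at the time of peak neurologic deficit. Medians and 95% confidence limits by the Litchfield-Wilcoxon method. Protective index = TD50/ED50. Time of peak effect determined in the MES or scMet test.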

Assay [25] concerns Mus musculus. The assay can be described thus: Time of peak effect of activity of compound was measured by both MES and sc Met test in mice. The method, boiled down: as §1
Assay [26] has as its system Mus musculus. The experiment in a line: Anticonvulsant activity was measured by rotarod toxicity test on mice at 30 min at the dose of 300 mg/kg; number of animals protected/number of animals tested 1/4.
Assay [27] concerns Mus musculus. The experiment in a line: Anticonvulsant activity was measured by rotarod toxicity teston mice at 0.25 hr at the dose of 100 mg/kg; number of animals protected/number of animals tested 0/2.
The test system of assay [28] is Mus musculus. The experiment in a line: Elevation of threshold for electroshock induced seizures in mice was measured by ip administration after 0.5 hr at the dose of 250 mg/kg; No. of mice protected/no tested 5/8. Conditions: route intraperitoneal.
Assay [29] relates to Mus musculus. The experiment in a line: Anticonvulsant activity was measured by rotarod toxicity test on mice at 1 hr at the dose of 100 mg/kg; number of animals protected/number of animals tested 0/2.
The species entered for assay [30] is Mus musculus. The assay can be described thus: ED50 value of compound was expressed as dose protecting 50% of mice from tonic hind limb extension. To be noted: Hindlimb. The method, boiled down:
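Maximal electroshock test in male CF1 mice (23-34 g). Compound given as a 0.5% methylcellulose suspension ip or po, with testing at 0.5 h after several doses. Endpoint is protection from tonic hind limb extension.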

The subject of assay [31] is Mus musculus. The assay can be described thus: Anticonvulsant activity was measured by maximal electroshock test on mice at 4 h at the dose of 300 mg/kg; number of animals protected/number of animals tested 1/1.
For assay [32], the system named is Mus musculus. The experiment in a line: Anticonvulsant activity was measured by maximal electroshock test on mice at 0.25 hr at the dose of 100 mg/kg; number of animals protected/number of animals tested 0/2.
For assay [33], the species on record is Mus musculus. The assay can be described thus: Protective index (TD50/ED50) value in scMET test in mice. Put shortly: as §1
Assay [34] deals with Mus musculus. The experiment in a line: Effective dose was measured in mouse by maximal electroshock method by ip administration. The method, boiled down:
as §1

Assay [35] concerns Mus musculus. The experiment in a line: Anticonvulsant activity was measured by maximal electroshock test on mice at 30 min at the dose of 300 mg/kg; number of animals protected/number of animals tested 1/1.
The subject of assay [36] is Mus musculus. The experiment in a line: Elevation of threshold for electroshock induced seizures in mice was measured by ip administration after 0.5 hr at the dose of 150 mg/kg; No. of mice protected/no tested 3/12. To be noted: route intraperitoneal.
For assay [37], the system named is Mus musculus. The assay can be described thus: Effective dose was measured in mouse by subcutaneous pentylenetetrazole method by ip administration. The method, boiled down:
as §1

Assay [38] relates to Mus musculus. The assay can be described thus: Elevation of threshold for electroshock induced seizures in mice was measured by ip administration after 0.5 hr at the dose of 100 mg/kg; No. of mice protected/no tested 1/12. To be noted: route intraperitoneal.
Assay [39] concerns Mus musculus. The assay can be described thus: Elevation of threshold for electroshock induced seizures in mice was measured by ip administration after 0.5 hr at the dose of 200 mg/kg; No. of mice protected/no tested 5/12. To be noted: route intraperitoneal.
For assay [40], the system named is Mus musculus. The assay can be described thus: Anticonvulsant activity was measured by subcutaneous pentylenetetrazole test on mice at 30 min at the dose of 300 mg/kg; number of animals protected/number of animals tested 1/1.
The subject of assay [41] is Mus musculus. The assay can be described thus: Anticonvulsant activity was measured by rotarod toxicity test on mice at 4 h at the dose of 300 mg/kg; number of animals protected/number of animals tested 0/2.
The species entered for assay [42] is Mus musculus. The experiment in a line: Protective index (TD50/ED50) value in MES test in mice.
Assay [43] has as its system Mus musculus. The experiment in a line: Anticonvulsant activity was measured by subcutaneous pentylenetetrazole test on mice at 4 hr at the dose of 300 mg/kg; number of animals protected/number of animals tested 1/1.

As for `O=C1CC2(CCCC2)C(=O)N1OCc1cccc(Cl)c1`, the Ratio amounted to 1 in the assay with Mus musculus [1]; 0 with Mus musculus [2]; 0 in the assay with Mus musculus [3]; 0 in the assay on Mus musculus [4]; 0 in the assay on Mus musculus [5]; 0 in the assay on Mus musculus [6]. For the same compound, the Ratio in the assay on Mus musculus [7] came to 0; in the assay on Mus musculus [8], 4; in the assay on Mus musculus [9] it was 1; with Mus musculus [10], 0; in the assay on Mus musculus [11] it was 2; with Mus musculus [12] it was 1. Also, the Ratio in the assay on Mus musculus [13], in the assay with Mus musculus [14], in the assay on Mus musculus [15], in the assay on Mus musculus [16], with Mus musculus [17] and in the assay with Mus musculus [18] was 0 throughout. Further, the Ratio in the assay on Mus musculus [19] is 0; in the assay on Mus musculus [20], 0; with Mus musculus [21] it was 2; in the assay with Mus musculus [22], 0; in the assay on Mus musculus [23], 0.
On to `CCC1(c2ccccc2)C(=O)NC(=O)NC1=O` [PHENOBARBITAL], for which the figures for the TPE in the assay on Mus musculus [24] and in the assay on Mus musculus [25] were 0.5 and 1 toxicity, respectively.
`O=C1CC2(CCCC2)C(=O)N1OCc1ccc(Cl)cc1Cl`: the Ratio in the assay on Mus musculus [26] is 1; with Mus musculus [27], 0; in the assay on Mus musculus [29], 0; with Mus musculus [31] it was 1; with Mus musculus [32], 0; in the assay with Mus musculus [35], 1. Also, the Ratio in the assay with Mus musculus [40] was found to be 1; in the assay with Mus musculus [41] it was 0; with Mus musculus [43] it was 1. For the same compound, the TPE was determined as 0.5 in the assay with Mus musculus [24] and 1 in the assay on Mus musculus [25]. For the same compound, the Protection was 62.5% with Mus musculus [28], 25% with Mus musculus [36], 8.33% in the assay with Mus musculus [38] and 41.7% in the assay on Mus musculus [39]. The ED50 (commonly the dose that gives a 50% effect, or the effect in half of the subjects) is 216 mg/kg in the assay listed under Mus musculus [30], 241 mg/kg in the assay on Mus musculus [34] and 190 mg/kg in the assay on Mus musculus [37]. The values for the PI in the assay listed under Mus musculus [33] and in the assay listed under Mus musculus [42] were 1.9 and 1.5, respectively.

These data come from ChEMBL document CHEMBL1126893, “Synthesis and CLOGP correlation of imidooxy anticonvulsants” (J Med Chem, 1993).
